Results reported in ChEMBL document CHEMBL1255396, “Trailing or paradoxical growth of Candida albicans when exposed to caspofungin is not associated with microsatellite genotypes” (2010).
≈ marks a conversion by molar mass, not a printed value.

Experiments:
Assay type in all cases: functional
[1] = system: Candida albicans; test: Antimicrobial activity against Candida albicans isolate 26 after 48 hrs by broth microdilution assay; conditions: isolate 26, 48 h
Summary of the method: (§1)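 Sensititre YeastOne caspofungin broth microdilution, which follows the CLSI method but uses alamarBlue readout in RPMI 1640 with 2% glucose. Done in duplicate and read after 48 h at 30°C. QC strains were C. krusei ATCC 6258 and C. parapsilosis ATCC 22019. Isolates were from different patients and wards in four Marseille hospitals.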

[2] = system: Candida albicans; test: Antimicrobial activity against Candida albicans isolate 1 after 48 hrs by Etest method; conditions: isolate 1, 48 h
Summary of the method: (§2)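 Caspofungin agar-diffusion Etest strips on clinical isolates from four Marseille teaching hospitals, each from a different patient. Run in duplicate and read after 48 h at 30°C. QC strains were C. krusei ATCC 6258 and C. parapsilosis ATCC 22019. Trailing, paradoxical growth and clear endpoints were scored from growth relative to the MIC.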

[3] = system: Candida albicans; test: Antimicrobial activity against Candida albicans isolate 4 after 48 hrs by broth microdilution assay; conditions: isolate 4, 48 h; summary of the method: as §1
[4] = system: Candida albicans; test: Antimicrobial activity against Candida albicans isolate 27 after 48 hrs by broth microdilution assay; conditions: isolate 27, 48 h; summary of the method: as §1
[5] = system: Candida albicans; test: Antimicrobial activity against Candida albicans isolate 14 after 48 hrs by broth microdilution assay; conditions: isolate 14, 48 h; summary of the method: as §1
[6] = system: Candida albicans; test: Antimicrobial activity against Candida albicans isolate 25 after 48 hrs by broth microdilution assay; conditions: isolate 25, 48 h; summary of the method: as §1
[7] = system: Candida albicans; test: Antimicrobial activity against Candida albicans isolate 25 after 48 hrs by Etest method; conditions: isolate 25, 48 h; summary of the method: as §2
[8] = system: Candida albicans; test: Antimicrobial activity against Candida albicans isolate 13 after 48 hrs by Etest method; conditions: isolate 13, 48 h; summary of the method: as §2
[9] = system: Candida albicans; test: Antimicrobial activity against Candida albicans isolate 16 after 48 hrs by broth microdilution assay; conditions: isolate 16, 48 h; summary of the method: as §1
[10] = system: Candida albicans; test: Antimicrobial activity against Candida albicans isolate 2 after 48 hrs by Etest method; conditions: isolate 2, 48 h; summary of the method: as §2
[11] = system: Candida albicans; test: Antimicrobial activity against Candida albicans isolate 14 after 48 hrs by Etest method; conditions: isolate 14, 48 h; summary of the method: as §2
[12] = system: Candida albicans; test: Antimicrobial activity against Candida albicans isolate 7 after 48 hrs by Etest method; conditions: isolate 7, 48 h; summary of the method: as §2
[13] = system: Candida albicans; test: Antimicrobial activity against Candida albicans isolate 7 after 48 hrs by broth microdilution assay; conditions: isolate 7, 48 h; summary of the method: as §1
[14] = system: Candida albicans; test: Antimicrobial activity against Candida albicans isolate 4 after 48 hrs by Etest method; conditions: isolate 4, 48 h; summary of the method: as §2
[15] = system: Candida albicans; test: Antimicrobial activity against Candida albicans isolate 24 after 48 hrs by broth microdilution assay; conditions: isolate 24, 48 h; summary of the method: as §1
[16] = system: Candida albicans; test: Antimicrobial activity against Candida albicans isolate 18 after 48 hrs by Etest method; conditions: isolate 18, 48 h; summary of the method: as §2
[17] = system: Candida albicans; test: Antimicrobial activity against Candida albicans isolate 13 after 48 hrs by broth microdilution assay; conditions: isolate 13, 48 h; summary of the method: as §1
[18] = system: Candida albicans; test: Antimicrobial activity against Candida albicans isolate 11 after 48 hrs by Etest method; conditions: isolate 11, 48 h; summary of the method: as §2
[19] = system: Candida albicans; test: Antimicrobial activity against Candida albicans isolate 23 after 48 hrs by broth microdilution assay; conditions: isolate 23, 48 h; summary of the method: as §1
[20] = system: Candida albicans; test: Antimicrobial activity against Candida albicans isolate 6 after 48 hrs by Etest method; conditions: isolate 6, 48 h; summary of the method: as §2
[21] = system: Candida albicans; test: Antimicrobial activity against Candida albicans isolate 9 after 48 hrs by Etest method; conditions: isolate 9, 48 h
Summary of the method: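 Caspofungin Etest strip (agar diffusion) applied per manufacturer to a clinical isolate. Plates read after 48 h at 30°C. Testing done in duplicate. QC strains: C. krusei ATCC 6258 and C. parapsilosis ATCC 22019. Paradoxical growth and trailing were scored as separate endpoint phenotypes.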

[22] = system: Candida albicans; test: Antimicrobial activity against Candida albicans isolate 15 after 48 hrs by broth microdilution assay; conditions: isolate 15, 48 h; summary of the method: as §1
[23] = system: Candida albicans; test: Antimicrobial activity against Candida albicans isolate 27 after 48 hrs by Etest method; conditions: isolate 27, 48 h; summary of the method: as §2
[24] = system: Candida albicans; test: Antimicrobial activity against Candida albicans isolate 8 after 48 hrs by Etest method; conditions: isolate 8, 48 h; summary of the method: as §2
[25] = system: Candida albicans; test: Antimicrobial activity against Candida albicans isolate 15 after 48 hrs by Etest method; conditions: isolate 15, 48 h; summary of the method: as §2
[26] = system: Candida albicans; test: Antimicrobial activity against Candida albicans isolate 3 after 48 hrs by Etest method; conditions: isolate 3, 48 h; summary of the method: as §2
[27] = system: Candida albicans; test: Antimicrobial activity against Candida albicans isolate 16 after 48 hrs by Etest method; conditions: isolate 16, 48 h; summary of the method: as §2
[28] = system: Candida albicans; test: Antimicrobial activity against Candida albicans isolate 6 after 48 hrs by broth microdilution assay; conditions: isolate 6, 48 h; summary of the method: as §1
[29] = system: Candida albicans; test: Antimicrobial activity against Candida albicans isolate 22 after 48 hrs by broth microdilution assay; conditions: isolate 22, 48 h; summary of the method: as §1
[30] = system: Candida albicans; test: Antimicrobial activity against Candida albicans isolate 18 after 48 hrs by broth microdilution assay; conditions: isolate 18, 48 h; summary of the method: as §1
[31] = system: Candida albicans; test: Antimicrobial activity against Candida albicans isolate 9 after 48 hrs by broth microdilution assay; conditions: isolate 9, 48 h
Summary of the method: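 Sensititre Yeast One broth microdilution used per manufacturer. It matches the CLSI method except for the alamarBlue read-out and RPMI 1640 with 2% glucose. Read after 48 h at 30°C. Testing done in duplicate. QC strains: C. krusei ATCC 6258 and C. parapsilosis ATCC 22019. Paradoxical growth and trailing were scored separately.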

[32] = system: Candida albicans; test: Antimicrobial activity against Candida albicans isolate 19 after 48 hrs by broth microdilution assay; conditions: isolate 19, 48 h; summary of the method: as §1
[33] = system: Candida albicans; test: Antimicrobial activity against Candida albicans isolate 12 after 48 hrs by broth microdilution assay; conditions: isolate 12, 48 h; summary of the method: as §1
[34] = system: Candida albicans; test: Antimicrobial activity against Candida albicans isolate 5 after 48 hrs by Etest method; conditions: isolate 5, 48 h; summary of the method: as §2
[35] = system: Candida albicans; test: Antimicrobial activity against Candida albicans isolate 23 after 48 hrs by Etest method; conditions: isolate 23, 48 h; summary of the method: as §2
[36] = system: Candida albicans; test: Antimicrobial activity against Candida albicans isolate 19 after 48 hrs by Etest method; conditions: isolate 19, 48 h; summary of the method: as §2
[37] = system: Candida albicans; test: Antimicrobial activity against Candida albicans isolate 1 after 48 hrs by broth microdilution assay; conditions: isolate 1, 48 h; summary of the method: as §1
[38] = system: Candida albicans; test: Antimicrobial activity against Candida albicans isolate 12 after 48 hrs by Etest method; conditions: isolate 12, 48 h; summary of the method: as §2
[39] = system: Candida albicans; test: Antimicrobial activity against Candida albicans isolate 20 after 48 hrs by Etest method; conditions: isolate 20, 48 h; summary of the method: as §2
[40] = system: Candida albicans; test: Antimicrobial activity against Candida albicans isolate 21 after 48 hrs by Etest method; conditions: isolate 21, 48 h; summary of the method: as §2
[41] = system: Candida albicans; test: Antimicrobial activity against Candida albicans isolate 21 after 48 hrs by broth microdilution assay; conditions: isolate 21, 48 h; summary of the method: as §1
[42] = system: Candida albicans; test: Antimicrobial activity against Candida albicans isolate 26 after 48 hrs by Etest method; conditions: isolate 26, 48 h; summary of the method: as §2
[43] = system: Candida albicans; test: Antimicrobial activity against Candida albicans isolate 3 after 48 hrs by broth microdilution assay; conditions: isolate 3, 48 h; summary of the method: as §1
[44] = system: Candida albicans; test: Antimicrobial activity against Candida albicans isolate 22 after 48 hrs by Etest method; conditions: isolate 22, 48 h; summary of the method: as §2
[45] = system: Candida albicans; test: Antimicrobial activity against Candida albicans isolate 5 after 48 hrs by broth microdilution assay; conditions: isolate 5, 48 h; summary of the method: as §1
[46] = system: Candida albicans; test: Antimicrobial activity against Candida albicans isolate 24 after 48 hrs by Etest method; conditions: isolate 24, 48 h; summary of the method: as §2
[47] = system: Candida albicans; test: Antimicrobial activity against Candida albicans isolate 17 after 48 hrs by Etest method; conditions: isolate 17, 48 h; summary of the method: as §2
[48] = system: Candida albicans; test: Antimicrobial activity against Candida albicans isolate 2 after 48 hrs by broth microdilution assay; conditions: isolate 2, 48 h; summary of the method: as §1
[49] = system: Candida albicans; test: Antimicrobial activity against Candida albicans isolate 8 after 48 hrs by broth microdilution assay; conditions: isolate 8, 48 h; summary of the method: as §1
[50] = system: Candida albicans; test: Antimicrobial activity against Candida albicans isolate 17 after 48 hrs by broth microdilution assay; conditions: isolate 17, 48 h; summary of the method: as §1
[51] = system: Candida albicans; test: Antimicrobial activity against Candida albicans isolate 11 after 48 hrs by broth microdilution assay; conditions: isolate 11, 48 h; summary of the method: as §1
[52] = system: Candida albicans; test: Antimicrobial activity against Candida albicans isolate 20 after 48 hrs by broth microdilution assay; conditions: isolate 20, 48 h; summary of the method: as §1

MIC [1]: 0.094 µg/mL (≈ 0.086 µM)
MIC [2]: 0.008 µg/mL (≈ 0.00732 µM)
MIC [3]: 0.032 µg/mL (≈ 0.0293 µM)
MIC [4]: 0.047 µg/mL (≈ 0.043 µM)
MIC [5]: 0.032 µg/mL (≈ 0.0293 µM)
MIC [6]: 0.064 µg/mL (≈ 0.0585 µM)
MIC [7]: 0.064 µg/mL (≈ 0.0585 µM)
MIC [8]: 0.023 µg/mL (≈ 0.021 µM)
MIC [9]: 0.032 µg/mL (≈ 0.0293 µM)
MIC [10]: 0.032 µg/mL (≈ 0.0293 µM)
MIC [11]: 0.032 µg/mL (≈ 0.0293 µM)
MIC [12]: 0.064 µg/mL (≈ 0.0585 µM)
MIC [13]: 0.064 µg/mL (≈ 0.0585 µM)
MIC [14]: 0.032 µg/mL (≈ 0.0293 µM)
MIC [15]: 0.064 µg/mL (≈ 0.0585 µM)
MIC [16]: 0.094 µg/mL (≈ 0.086 µM)
MIC [17]: 0.023 µg/mL (≈ 0.021 µM)
MIC [18]: 0.094 µg/mL (≈ 0.086 µM)
MIC [19]: 0.064 µg/mL (≈ 0.0585 µM)
MIC [20]: 0.125 µg/mL (≈ 0.114 µM)
MIC [21]: 0.047 µg/mL (≈ 0.043 µM)
MIC [22]: 0.016 µg/mL (≈ 0.0146 µM)
MIC [23]: 0.047 µg/mL (≈ 0.043 µM)
MIC [24]: 0.125 µg/mL (≈ 0.114 µM)
MIC [25]: 0.016 µg/mL (≈ 0.0146 µM)
MIC [26]: 0.032 µg/mL (≈ 0.0293 µM)
MIC [27]: 0.032 µg/mL (≈ 0.0293 µM)
MIC [28]: 0.125 µg/mL (≈ 0.114 µM)
MIC [29]: 0.125 µg/mL (≈ 0.114 µM)
MIC [30]: 0.094 µg/mL (≈ 0.086 µM)
MIC [31]: 0.047 µg/mL (≈ 0.043 µM)
MIC [32]: 0.75 µg/mL (≈ 0.686 µM)
MIC [33]: 0.064 µg/mL (≈ 0.0585 µM)
MIC [34]: 0.064 µg/mL (≈ 0.0585 µM)
MIC [35]: 0.064 µg/mL (≈ 0.0585 µM)
MIC [36]: 0.75 µg/mL (≈ 0.686 µM)
MIC [37]: 0.008 µg/mL (≈ 0.00732 µM)
MIC [38]: 0.064 µg/mL (≈ 0.0585 µM)
MIC [39]: 0.032 µg/mL (≈ 0.0293 µM)
MIC [40]: 0.064 µg/mL (≈ 0.0585 µM)
MIC [41]: 0.064 µg/mL (≈ 0.0585 µM)
MIC [42]: 0.094 µg/mL (≈ 0.086 µM)
MIC [43]: 0.032 µg/mL (≈ 0.0293 µM)
MIC [44]: 0.125 µg/mL (≈ 0.114 µM)
MIC [45]: 0.064 µg/mL (≈ 0.0585 µM)
MIC [46]: 0.064 µg/mL (≈ 0.0585 µM)
MIC [47]: 0.125 µg/mL (≈ 0.114 µM)
MIC [48]: 0.032 µg/mL (≈ 0.0293 µM)
MIC [49]: 0.125 µg/mL (≈ 0.114 µM)
MIC [50]: 0.125 µg/mL (≈ 0.114 µM)
MIC [51]: 0.094 µg/mL (≈ 0.086 µM)
MIC [52]: 0.032 µg/mL (≈ 0.0293 µM)
Structure (SMILES): CC[C@H](C)C[C@H](C)CCCCCCCCC(=O)N[C@H]1C[C@@H](O)[C@@H](NCCN)NC(=O)[C@@H]2[C@@H](O)CCN2C(=O)[C@H]([C@H](O)CCN)NC(=O)[C@H]([C@H](O)[C@@H](O)c2ccc(O)cc2)NC(=O)[C@@H]2C[C@@H](O)CN2C(=O)[C@H]([C@@H](C)O)NC1=O [CASPOFUNGIN]
